Screening results from PubChem.
Rows were chosen to be rich in hits. Some 2.1% of all compounds tested hit in one or more screens of this group.
CXCR6 block: inhibitors of human CXCR6 receptor. inhibition, % at 20 µM. CHO-K1 PathHunter CXCR6 beta-arrestin, luminescence. 360,000 compounds, 0.36% hits. AID 602244. O00574; in the data active means inhibition above about 34%, passing the limit was not always enough;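 further: antagonist mode with CXCL16 agonist at 10 nM final; 0% = 10 nM CXCL16 with DMSO and 100% = unstimulated wells without agonist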
Target sequence (O00574 whole entry, looked up): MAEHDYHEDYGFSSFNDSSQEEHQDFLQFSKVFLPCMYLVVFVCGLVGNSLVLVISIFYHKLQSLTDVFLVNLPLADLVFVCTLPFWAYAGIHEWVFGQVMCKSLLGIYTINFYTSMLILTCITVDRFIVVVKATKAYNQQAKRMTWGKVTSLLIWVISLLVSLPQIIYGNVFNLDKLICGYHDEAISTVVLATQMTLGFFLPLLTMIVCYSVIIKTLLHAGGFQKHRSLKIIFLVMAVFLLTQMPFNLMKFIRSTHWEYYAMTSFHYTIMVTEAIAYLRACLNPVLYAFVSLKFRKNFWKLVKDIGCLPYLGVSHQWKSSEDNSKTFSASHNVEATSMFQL
APJ antag: antagonists of human APJ apelin receptor; AID 2521; CHO-K1 APJ beta-arrestin complementation, luminescence; inhibition, % at 20 µM; P35414; 330,000 compounds, 0.32% hits;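 active means inhibition above about 40% at 20 µM, limit read from the data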;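 further: cells challenged with 10 nM apelin-13 agonist together with compound; plate controls were apelin-13 plus DMSO wells for no effect and DMSO wells lacking apelin-13 for full effect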
CCR6 antagonist: blocks CCL20-driven beta-arrestin recruitment at human CCR6 | P51684 | CHO-K1 CCR6 PathHunter beta-arrestin, luminescence, CCL20-stimulated | inhibition, % at 20 µM | 340,000 compounds, 0.49% hits | AID 493098;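 active means compounds whose inhibition of the agonist-driven luminescence signal at 20 µM reaches about 50%, limit read from the data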;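 further: cells stimulated with CCL20 at 14 nM final; plate controls were DMSO with CCL20 for no effect and DMSO without agonist for full effect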
Target sequence (P51684 whole entry, looked up): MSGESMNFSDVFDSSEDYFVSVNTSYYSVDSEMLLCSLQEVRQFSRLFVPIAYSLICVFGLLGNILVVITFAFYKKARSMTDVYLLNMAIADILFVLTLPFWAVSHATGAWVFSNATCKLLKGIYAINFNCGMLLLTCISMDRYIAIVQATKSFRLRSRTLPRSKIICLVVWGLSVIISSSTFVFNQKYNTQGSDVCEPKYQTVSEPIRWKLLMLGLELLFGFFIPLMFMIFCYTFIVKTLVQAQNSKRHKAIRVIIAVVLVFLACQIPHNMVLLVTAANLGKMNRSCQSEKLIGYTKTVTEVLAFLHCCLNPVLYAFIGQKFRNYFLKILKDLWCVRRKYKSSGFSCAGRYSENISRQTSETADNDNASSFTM
HTR2A ag: agonists of mouse serotonin 5-HT2A receptor (HTR2A); CHO-K1 mHTR2A beta-arrestin complementation, luminescence; percent of 30 µM serotonin response; activation, % at 7.6 µM; 360,000 compounds, 0.66% hits;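 active means activation above a run cutoff, the mean activation of all tested compounds plus 3 SD, cut at about 14% in these data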;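 further: 0% = plate median of compound wells and 100% = 30 µM serotonin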
APJ agonist: agonists of human APJ apelin receptor | P35414 | CHO-K1 APJ PathHunter beta-arrestin, luminescence; 0% DMSO wells, 100% apelin | activation, % at 20 µM | 330,000 compounds, 0.11% hits | AID 2520;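 active means activation more than six SD over the plate average, tested at 20 µM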;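 further: 0% = DMSO alone and 100% = apelin-13 at 10 nM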
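Test system – PathHunter CHO-K1 APJ (AGTRL-1) beta-arrestin reporter cells · Input – 1000 cells/well · Compound – single test compound dose, 20 µM final, 1% DMSO · Times – compound stimulation 90 min at 25 °C, detection 60 min · Technique – beta-gal luminescence · Read-out basis – APJ–arrestin association signal · Control set – negative DMSO alone, positive Apelin-13 at 10 nM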
EBI2 block: blocks human EBI2 receptor beta-arrestin signaling; inhibition, % at 5 µM; EBI2 beta-arrestin recruitment, luminescence, 7a,25-OHC stimulated; 360,000 compounds, 0.81% hits; P32249; AID 651636; in the data active means inhibition above about 38%;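 further: enzyme fragment complementation signal reports receptor beta-arrestin coupling in cells; 0% = agonist plus DMSO wells and 100% = wells without agonist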
Active calls of the source: *; x = not tested or not shown.

SMILES	CXCR6 block	APJ antag	CCR6 antagonist	HTR2A ag	APJ agonist	EBI2 block
C=CCS/C(N)=N\N=C\c1cc(Br)cc([N+](=O)[O-])c1O	33.7*	22.5	61.9*	1.2	-3.4	1.4
S=C(N/N=C/c1ccc(Br)cc1)N1CCCCC1	-6.5	10.9	17.2	1.0	-7.3	36.7
Cc1ccc(-c2nc(S(=O)(=O)c3ccc(F)cc3)c(SCC(=O)NCC3CCCO3)o2)cc1 (stereo unspecified)	-1.6	9.9	-12.8	-0.8	-11.6	0.4
COc1ccc(N=C2S/C(=C\c3ccc(N4CCOCC4)o3)C(=O)N2CCc2c[nH]c3ccccc23)cc1	12.5	9.8	x	1.0	0.8	80.9*
S=C(Nc1ccccc1Cl)N1CCCCCC1	-1.2	1.0	-0.7	3.8	-1.6	-5.7
CC1CCCC(C)N1/N=C/c1ccc(Cl)cc1 (stereo unspecified)	-9.6	11.7	2.8	3.0	-3.0	6.0
CN(C)C(=S)N=c1ssc(=S)n1Cc1ccccc1	19.0	x	50.7*	-24.2	x	11.7
Cc1[nH]c2ccccc2c1/C=N/Nc1ccc([N+](=O)[O-])cc1	37.5	x	64.7*	-5.2	x	41.8*
COc1ccc(N2CCN(C(=O)c3ccc(-c4nc5ccccc5s4)o3)CC2)cc1	-7.1	1.3	3.3	0.6	-0.5	-5.7
O=S(=O)(Nc1ccc(N=Nc2ccc(O)c3ccccc23)cc1)c1ccccc1	34.5	37.9	60.5*	-6.2	-10.4	46.9*
Cc1ccc(NS(=O)(=O)c2cc([N+](=O)[O-])ccc2NNC(=S)Nc2cccc(Cl)c2)c(C)c1	58.4*	x	81.2*	0.5	x	15.7
CC1(C)CC(=O)C(N=Nc2ccc(Cl)cc2)=C(O)C1	9.5	-2.6	10.3	0.7	-3.5	7.2
O=C(ONc1ccc(N=NC(=O)c2ccccc2O)cc1)c1ccccc1	33.8	34.2	56.3*	2.0	-6.5	6.7
CC1=NN(c2ccc(Br)cc2)C(=O)/C1=C/c1cccs1	5.9	3.1	12.4	-2.9	-0.5	56.5*
CC(=O)c1cccc(NC(=O)c2ccc(OC3CSC3)cc2)c1	-4.4	10.9	0.0	2.2	-2.2	13.0
CCN1/C(=C\C=C2\C(=O)N(C)C(=S)N2C)Sc2ccccc21	23.2	12.6	37.8	2.6	19.1*	20.9
CC1=NN(c2ccc(Cl)cc2)C(=O)/C1=C\c1cccn1-c1ccc(S(N)(=O)=O)cc1	4.8	35.9	32.4	4.8	-2.4	59.7*
NS(=O)(=O)c1ccc(NC(=O)COC(=O)c2ccc([N+](=O)[O-])s2)cc1	-16.0	-58.6	-1.5	5.5	17.5*	-9.5
CCCCn1c(=O)[nH]c2c(oc3ccccc32)c1=O	-8.4	-7.0	7.9	6.3	-0.6	1.8
COc1cc(/C=C2\SC(=O)N(Cc3ccc(F)cc3)C2=O)cc([N+](=O)[O-])c1O	30.4	26.7	50.2*	6.1	-8.7	19.0
CN(CC(=O)NCCc1ccc(S(N)(=O)=O)cc1)c1ccccc1	2.4	-5.4	2.3	-2.8	-0.4	-8.4
CC1(C)Cc2c(c(N3CCOCC3)nc3sc4c(NCc5ccccc5)nnnc4c23)CS1	5.5	19.6	19.5	-10.2	-0.7	76.4*
CCOCCCN(C(=O)Cn1nnc(-c2ccc(C)o2)n1)C(C(=O)NC1CCCC1)c1ccco1 (stereo unspecified)	-4.2	-18.3	14.9	-0.8	-0.3	-3.2
Cc1ccccc1CS(=O)(=O)c1nnc([C@H](CC(C)C)NC(=O)OC(C)(C)C)o1	26.7	30.5	53.3*	-7.4	-1.4	13.0
Cc1ccc2nc(C)c(CN3CCN(c4ccc([N+](=O)[O-])cc4Cl)CC3)n2c1	5.8	17.9	x	-9.4	2.8	46.9*
SMILES	CXCR6 block	APJ antag	CCR6 antagonist	HTR2A ag	APJ agonist	EBI2 block
O=C(COc1ccc(Cl)cc1)N1CCN(c2ccc([N+](=O)[O-])c(N3CCCCC3)c2)CC1	1.8	17.2	9.8	4.8	-3.7	78.4*
O=C1Nc2ccc(Br)cc2/C1=C/C(=O)c1ccc2c(c1)OCO2	23.2	-12.8	39.6	3.3	6.1	84.6*
COc1ccc(NC(=O)C2CCN(S(=O)(=O)c3ccc4c(c3)CC(C)N4C(C)=O)CC2)c(OC)c1 (stereo unspecified)	-4.3	-4.3	2.8	-2.1	-4.6	6.1
O=[N+]([O-])c1ccc(S(=O)Cc2ccccc2)c([N+](=O)[O-])c1 (stereo unspecified)	92.1*	x	101.7*	-7.8	x	6.7
O=C(NC(=S)Nc1cc(Cl)ccc1O)c1cccc(Br)c1	37.5	28.4	59.1*	-6.6	-8.3	18.0
Cc1ccsc1/C=N/N1CCN(c2ccccn2)CC1	-1.6	-1.6	-1.0	-3.2	4.2	-12.3
O=C(/C=C/c1ccc(O)c(O)c1)c1ccccc1O	21.9	43.1*	52.1*	-5.7	-3.5	6.4
Cc1ccc(S(=O)(=O)NC(=O)Nc2ccc(F)c(F)c2)cc1	-5.5	-18.3	5.0	-3.6	-2.7	-2.0
O=C(Nc1ccc(Nc2ccccc2)cc1)c1cccc(F)c1	-4.2	-18.5	4.8	-5.2	3.2	0.9
O=C1/C(=C/c2ccc([N+](=O)[O-])cc2)C=C(c2ccccc2)N1c1ccc(O)cc1	37.5*	6.1	54.4*	-3.4	0.4	61.4*
C/C(=N/Nc1ccc([N+](=O)[O-])cc1)c1ccc(C)cc1C	2.4	18.2	25.4	-3.5	-2.4	18.2
O=C1c2ccccc2NC(c2ccc(F)cc2)N1Cc1ccco1 (stereo unspecified)	-1.3	4.9	16.9	-2.7	-4.3	-2.2
CC1CCN(c2nnc(-c3cccs3)c3ccccc23)CC1	3.6	10.5	17.9	-1.8	-2.7	11.4
c1ccc(-c2nnc3sc(-c4cc5ccccc5o4)nn23)cc1	3.3	-9.1	2.0	0.0	-1.3	22.2
N=c1nc(-c2ccccc2)ccn1O	6.5	13.7	8.8	3.0	3.0	16.6
N#Cc1cc(N2CCCCC2)c([N+](=O)[O-])cc1C#N	3.5	-11.8	-8.8	5.0	-1.0	3.5
CCN(C(=O)c1cccc(NC(=O)c2ccccc2)c1)C1CCCCC1	5.0	10.6	5.8	-1.1	8.0	-25.9
O=S(=O)(c1ccc(Cl)cc1)N1CCC(N2CCOCC2)CC1	7.8	8.3	14.0	-1.1	-0.8	4.6
Oc1csc(Cc2nc(-c3ccc4ccccc4c3)cs2)n1	27.8	35.4	56.3*	6.4	-6.9	20.2
CCn1c(SCC(=O)NCc2ccccc2)nnc1-c1cccnc1	-3.3	1.6	1.0	5.1	-3.6	-3.0
Cc1ccc(C(=O)Nc2ccc3c(c2)OCO3)cc1NC(=O)c1ccco1	-1.9	-13.6	10.9	1.5	-2.5	-13.8
O=C1C=C(c2cccc3c2sc2ccccc23)C[C@@H](c2ccc(F)cc2)C1	-5.1	-3.5	9.2	5.2	-3.6	66.6*
Cc1ccc(C2C3CSCC=C3C(C#N)=C(N)C2(C#N)C#N)cc1 (stereo unspecified)	10.9	1.8	52.4*	3.8	-5.9	3.2
CCc1nc2ccc(C(=O)Nc3cccc(OCC(=O)N(C)C)c3)cn2c1N(CC)CCN(C)C	6.7	x	x	-9.5	x	-4.2
CCOc1ccc(C(=O)/C=C/c2cc(OC)c(OC)c(OC)c2)cc1	2.8	2.0	13.2	-4.1	-2.1	12.4
COc1ccc(Nc2nc(N)nc(CN3CCc4ccccc4C3)n2)cc1	-12.1	10.3	9.3	-6.1	-2.5	-0.9
